Results published in publication PMC7271564 (Haematologica, 2019).
“Also recorded” adds a separate entry of the source.

Experiments:
CD138+CD38- plasma cells = test: HTFC drug sensitivity assay, plasma cell subset; assay type: cell-based, human; conditions: CD138+CD38- plasma cells compared to CD138+CD38+ or other cells, MM samples
Method in brief: (§1)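 Cohort I comprised 16 samples: 3 healthy PB, 3 AML and 10 MM. Samples were tested in 96-well plates against six compounds by no-wash high-throughput flow cytometry (iQue Screener PLUS). Two antibody panels defined up to ten subsets, including CD138+CD38± plasma cells and CD34+CD38± progenitors. Per-population cell counts gave dose–response curves, from which DSS and IC50 were derived. Results were shown as mean±SEM per disease group.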

monocytes (CD14+) = test: HTFC drug sensitivity assay, monocytes; assay type: cell-based, human; conditions: for response of monocytes, in words: mean of 16 samples (3 healthy, 3 AML, 10 MM), Cohort I
Method in brief: (§2)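 Three healthy PB samples were screened ex vivo with 71 compounds at 5 concentrations in 384-well plates. The assay was a no-wash multiplexed flow cytometry run on an iQue Screener PLUS. Six subsets were gated by surface antigen: CD19+, CD56+, CD3+CD4+, CD3+CD8+, CD3+CD56+ and CD14+. Cell counts per subset gave dose–response curves, and DSS was derived from these.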

CD19+/B cells = test: High throughput no-wash flow cytometry; assay type: cell-based, human; conditions: for sensitivity compared to other cell types, in words: B cells, three healthy PB samples, 71-drug screen
CD56+/NK cells = test: HTFC drug sensitivity assay, NK cells; assay type: cell-based, human; conditions: for sensitivity compared to other cell types, in words: NK cells, three healthy PB samples, 71-drug screen
Method in brief: as §2

[1] = system: CD34+CD38+ cells (CPC/blast); test: HTFC drug sensitivity assay, progenitor/blast cells; assay type: cell-based; conditions: Homo sapiens
CD34+CD38- cells (HSC) = test: HTFC drug sensitivity assay, hematopoietic stem cells; assay type: cell-based, human; conditions: CD34+CD38- cells from healthy donors (BM, n=2)
[2] = system: T-cell malignancies (primary samples); test: CellTiter-Glo viability assay; assay type: cell-based, human; conditions: similar to healthy T cells
Method in brief: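 Primary BM aspirates from leukemia patients (Cohort III, n=281 total), with T-PLL samples tested as enriched CD8+ cells, were exposed to the drug panel. The endpoint was CellTiter-Glo luminescent viability. Luminescence was fitted to dose–response curves, from which a drug sensitivity score (DSS) was calculated. Comparison was against bead-enriched healthy BM CD3+ cells.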

T-cell subsets (CD3+) = test: HTFC drug sensitivity assay, T-cell subsets; assay type: cell-based, human
Method in brief: as §1

CC(C)C[C@H](NC(=O)[C@H](Cc1ccccc1)NC(=O)c1cnccn1)B(O)O [bortezomib]
ex vivo response, in words (CD138+CD38- plasma cells): resistant

Cc1nc(Nc2ncc(C(=O)Nc3c(C)cccc3Cl)s2)cc(N2CCN(CCO)CC2)n1 [dasatinib]
drug response profile (DSS clustering), in words (monocytes (CD14+); monocytes, three healthy PB samples, 71-drug screen): selective sensitivity

C[C@@H]1C[C@H]2[C@@H]3CCC4=CC(=O)C=C[C@]4(C)[C@@]3(F)[C@@H](O)C[C@]2(C)[C@@]1(O)C(=O)CO [dexamethasone]
sensitivity compared to other cell types, in words (CD19+/B cells): higher sensitivity
effect on cell count, in words (CD19+/B cells; CD19+ cells, Cohort I samples): depleted
effect on CD14+ cell count, in words (monocytes (CD14+); Cohort I samples): dose-dependent increase
response of monocytes, in words (monocytes (CD14+)): resistant
effect on cell count, in words (CD56+/NK cells; CD56+ cells, Cohort I samples): depleted
sensitivity compared to other cell types, in words (CD56+/NK cells): higher sensitivity

CO[C@@H]1[C@H](N(C)C(=O)c2ccccc2)C[C@H]2O[C@]1(C)n1c3ccccc3c3c4c(c5c6ccccc6n2c5c31)C(=O)NC4 [midostaurin]
sensitivity compared to other cell types, in words (CD19+/B cells): higher sensitivity
IC50 [1]: 0.016 µM
sensitivity, in words (CD34+CD38- cells (HSC)): insensitive; also recorded: no effect
sensitivity compared to other cell types, in words (CD56+/NK cells): higher sensitivity

CC1(C)CCC(c2ccc(Cl)cc2)=C(CN2CCN(c3ccc(C(=O)NS(=O)(=O)c4ccc(N[C@H](CCN5CCOCC5)CSc5ccccc5)c(S(=O)(=O)C(F)(F)F)c4)cc3)CC2)C1 [navitoclax]
response of monocytes, in words (monocytes (CD14+)): resistant

COc1ncc(-c2ccc3nccc(-c4ccnnc4)c3c2)cc1NS(=O)(=O)c1ccc(F)cc1F [omipalisib]
response (DSS), in words [2]: no response
sensitivity, in words (T-cell subsets (CD3+); T-cell subsets, Cohort I samples): insensitive
effect on CD3+ cell count, in words (T-cell subsets (CD3+); at concentrations of 10 and 100 nM): increase

CC1(C)CCC(CN2CCN(c3ccc(C(=O)NS(=O)(=O)c4ccc(NCC5CCOCC5)c([N+](=O)[O-])c4)c(Oc4cnc5[nH]ccc5c4)c3)CC2)=C(c2ccc(Cl)cc2)C1 [venetoclax]
sensitivity compared to other cell types, in words (CD19+/B cells): higher sensitivity
response of monocytes, in words (monocytes (CD14+)): resistant
sensitivity compared to other cell types, in words (CD56+/NK cells): higher sensitivity
